Measurements reported in ChEMBL document CHEMBL3407457, “Microwave-assisted synthesis of certain pyrrolylpyridines, some derived ring systems and their evaluation as anticancer and antioxidant agents” (Eur J Med Chem, 2015).
Calls of active or inactive are those of the source. The rule behind the calls is not given here.

Columns and labels:
EKVX = assay: (§1) Growth inhibition of human EKVX cells at 10 uM after 48 hrs by sulforhodamine B assay; format: functional
Method in brief: (§2)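 NCI-60 primary screen: cells given a single 10 µM dose under 48 h continuous exposure. Growth/viability estimated by sulforhodamine B protein assay. Reported as percent growth of treated cells (mean graph), expressed as percent growth inhibition.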

[1] = Growth inhibition of human HOP92 cells at 10 uM after 48 hrs by sulforhodamine B assay; format: functional; conditions: HOP-92, 48 h, read-out: GI; method in brief: as §2
NCI-H522 = assay: Growth inhibition of human NCI-H522 cells at 10 uM after 48 hrs by sulforhodamine B assay; format: functional; conditions: for inhibition of growth at 10 µM: NCI-H522, 48 h, read-out: GI; method in brief: as §2
HCT-116 = assay: (§3) Growth inhibition of human HCT116 cells at 10 uM after 48 hrs by sulforhodamine B assay; format: functional; method in brief: as §2
[2] = Growth inhibition of human HCT15 cells at 10 uM after 48 hrs by sulforhodamine B assay; format: functional; conditions: HCT-15, 48 h, read-out: GI; method in brief: as §2
Hs-578T = assay: (§4) Growth inhibition of human Hs 578T cells at 10 uM after 48 hrs by sulforhodamine B assay; format: functional; method in brief: as §2
MDA-MB-468 = assay: Growth inhibition of human MDA-MB-468 cells at 10 uM after 48 hrs by sulforhodamine B assay; format: functional; conditions: for inhibition of growth at 10 µM: MDA-MB-468, 48 h, read-out: GI; method in brief: as §2
T47D = assay: Growth inhibition of human T47D cells at 10 uM after 48 hrs by sulforhodamine B assay; format: functional; conditions: read-out: GI; method in brief: as §2
IGROV-1 = assay: Growth inhibition of human IGROV1 cells at 10 uM after 48 hrs by sulforhodamine B assay; format: functional; conditions: IGROV-1, 48 h, read-out: GI; method in brief: as §2
OVCAR-4 = assay: (§5) Growth inhibition of human OVCAR4 cells at 10 uM after 48 hrs by sulforhodamine B assay; format: functional; method in brief: as §2
CCRF-CEM = assay: Growth inhibition of human CCRF-CEM cells at 10 uM after 48 hrs by sulforhodamine B assay; format: functional; conditions: read-out: GI; method in brief: as §2
HL-60(TB) = assay: Growth inhibition of human HL-60(TB) cells at 10 uM after 48 hrs by sulforhodamine B assay; format: functional; conditions: for inhibition of growth at 10 µM: HL-60, 48 h, read-out: GI
Method in brief: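 NCI-60 one-dose primary screen, HL-60(TB) within the leukemia subpanel. Single 10 µM concentration, 48 h continuous exposure. Growth estimated by sulforhodamine B protein assay. Percent growth of treated cells expressed as percentage growth inhibition (GI%).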

K562 = assay: Growth inhibition of human K562 cells at 10 uM after 48 hrs by sulforhodamine B assay; format: functional; conditions: for inhibition of growth at 10 µM: K562, 48 h, read-out: GI; method in brief: as §2
[3] = Growth inhibition of human MOLT4 cells at 10 uM after 48 hrs by sulforhodamine B assay; format: functional; conditions: MOLT-4, 48 h, read-out: GI; method in brief: as §2
[4] = Growth inhibition of human RPMI8226 cells at 10 uM after 48 hrs by sulforhodamine B assay; format: functional; conditions: RPMI-8226, 48 h, read-out: GI; method in brief: as §2
A498 = assay: Growth inhibition of human A498 cells at 10 uM after 48 hrs by sulforhodamine B assay; format: functional; conditions: A498, 48 h, read-out: GI; method in brief: as §2
ACHN = assay: Growth inhibition of human ACHN cells at 10 uM after 48 hrs by sulforhodamine B assay; format: functional; conditions: for inhibition of growth at 10 µM: read-out: GI; method in brief: as §2
CAKI-1 = assay: Growth inhibition of human CAKI-1 cells at 10 uM after 48 hrs by sulforhodamine B assay; format: functional; conditions: for inhibition of growth at 10 µM: CAKI-1, 48 h, read-out: GI; method in brief: as §2
UO-31 = assay: (§6) Growth inhibition of human UO31 cells at 10 uM after 48 hrs by sulforhodamine B assay; format: functional; method in brief: as §2
LOX IMVI = assay: (§7) Growth inhibition of human LOXIMVI cells at 10 uM after 48 hrs by sulforhodamine B assay; format: functional; method in brief: as §2
SK-MEL-5 = assay: Growth inhibition of human SK-MEL-5 cells at 10 uM after 48 hrs by sulforhodamine B assay; format: functional; conditions: for inhibition of growth at 10 µM: SK-MEL-5, 48 h, read-out: GI; method in brief: as §2
[5] = Growth inhibition of human UACC62 cells at 10 uM after 48 hrs by sulforhodamine B assay; format: functional; conditions: UACC-62, 48 h, read-out: GI; method in brief: as §2
[6] = (§8) Growth inhibition of human PC3 cells at 10 uM after 48 hrs by sulforhodamine B assay; format: functional; conditions: PC-3, 48 h, read-out: GI; method in brief: as §2
SNB-75 = assay: Growth inhibition of human SNB75 cells at 10 uM after 48 hrs by sulforhodamine B assay; format: functional; conditions: for inhibition of growth at 10 µM: SNB-75, 48 h, read-out: GI; method in brief: as §2
U-251 = assay: Growth inhibition of human U251 cells at 10 uM after 48 hrs by sulforhodamine B assay; format: functional; conditions: for inhibition of growth at 10 µM: U-251, 48 h, read-out: GI; method in brief: as §2
[7] = as §1; format: functional; conditions: read-out: GI; method in brief: as §2
[8] = as §3; format: functional; conditions: HCT-116, 48 h, read-out: GI; method in brief: as §2
[9] = as §4; format: functional; conditions: read-out: GI; method in brief: as §2
[10] = as §6; format: functional; conditions: UO-31, 48 h, read-out: GI; method in brief: as §2
[11] = Antioxidant activity assessed as DPPH radical scavenging activity at 10^-4 M incubated for 30 mins by spectrophotometry; format: physicochemical; conditions: 0.5 h, 100 µM
Method in brief: (§9)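 Compound at 10^-3 or 10^-4 M mixed with methanolic DPPH (0.1 mL of 1 mM stock; 3 mL total volume), shaken, kept in the dark 30 min at room temperature. Absorbance read at 517 nm. Scavenging (%) = (A_control − A_sample)/A_control × 100, where the control is DPPH in methanol alone. BHT served as reference antioxidant. Triplicate, mean ± SD of three independent experiments.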

[12] = Antioxidant activity assessed as DPPH radical scavenging activity at 10^-3 M incubated for 30 mins by spectrophotometry; format: physicochemical; conditions: 0.5 h, 1000 µM; method in brief: as §9
[13] = as §5; format: functional; conditions: OVCAR-4, 48 h, read-out: GI; method in brief: as §2
[14] = as §7; format: functional; conditions: LOX IMVI, read-out: GI; method in brief: as §2
PC-3 = assay: as §8; format: functional; method in brief: as §2

Compound | inhibition of growth at 10 µM [1] | inhibition of growth at 10 µM (NCI-H522) | inhibition of growth at 10 µM [2] | inhibition of growth at 10 µM (T47D) | inhibition of growth at 10 µM (IGROV-1) | inhibition of growth at 10 µM (CCRF-CEM) | inhibition of growth at 10 µM (K562) | inhibition of growth at 10 µM [3] | inhibition of growth at 10 µM [4] | inhibition of growth at 10 µM (A498) | inhibition of growth at 10 µM (ACHN) | inhibition of growth at 10 µM (SK-MEL-5) | inhibition of growth at 10 µM [5] | inhibition of growth at 10 µM [6] | inhibition of growth at 10 µM [7] | inhibition of growth at 10 µM [8] | inhibition of growth at 10 µM (HL-60(TB)) | inhibition of growth at 10 µM [10] | inhibition of growth at 10 µM (SNB-75) | inhibition of growth at 10 µM [13] | further results
CC1CCCc2c1nc1[nH]c(=S)n(-c3ccccc3)c(=N)c1c2-c1cccn1C (stereo unspecified) | 23.6% | 21.5% | 14.1% | 19.3% | 10.6% | 15.6% | 12.1% | 23.8% | 47.6% | 8.6% | 12.3% | 16.3% | 18.4% | 12.5% | – | – | – | – | – | – | growth inhibition (GI) (EKVX): inactive; growth inhibition (GI) (HCT-116): inactive; growth inhibition (GI) (Hs-578T): inactive; inhibition of growth at 10 µM (MDA-MB-468): 11.4%; growth inhibition (GI) (OVCAR-4): inactive; growth inhibition (GI) (HL-60(TB)): inactive; inhibition of growth at 10 µM (CAKI-1): 13.8%; growth inhibition (GI) (UO-31): inactive; growth inhibition (GI) (LOX IMVI): inactive; growth inhibition (GI) (SNB-75): inactive; growth inhibition (GI) (U-251): inactive
CC1CCCc2c1nc1ncn(N)c(=N)c1c2-c1cccn1C (stereo unspecified) | 11.3% | 10.4% | 13.4% | 17.5% | 12.4% | 30.1% | 18.3% | 29.2% | 38.6% | 14.6% | – | 10.5% | 16.9% | 20.4% | 16.2% | 11.7% | 11.6% | 7.3% | 10.7% | – | inhibition of growth at 10 µM [9]: 10.7%; growth inhibition (GI) (MDA-MB-468): inactive; growth inhibition (GI) (OVCAR-4): inactive; growth inhibition (GI) (ACHN): inactive; growth inhibition (GI) (CAKI-1): inactive; growth inhibition (GI) (LOX IMVI): inactive; growth inhibition (GI) (U-251): inactive
CC1CCCc2c1nc1[nH]c(=S)nc(N)c1c2-c1cccn1C (stereo unspecified) | 36.4% | 29.7% | 13.4% | 40.1% | 34.4% | 26.7% | 29.6% | 32.6% | 51.9% | 41.3% | 15.2% | 18.4% | 23.5% | 19.8% | 18.9% | 22.6% | 33.2% | 34.7% | 17.5% | 13.8% | inhibition (INH) [11]: 14%; inhibition (INH) [12]: 26%; growth inhibition (GI) (Hs-578T): inactive; growth inhibition (GI) (MDA-MB-468): inactive; growth inhibition (GI) (CAKI-1): inactive; inhibition of growth at 10 µM [14]: 10.7%; inhibition of growth at 10 µM (U-251): 21.4%
CC1CCCc2c1nc1ncn3ncnc3c1c2-c1cccn1C (stereo unspecified) | 10.1% | – | 6.3% | 11.8% | 7.9% | 10.3% | – | 20.4% | 12.2% | 5.7% | – | – | 8.3% | – | – | – | 8.5% | – | – | 6.1% | growth inhibition (GI) (EKVX): inactive; growth inhibition (GI) (NCI-H522): inactive; growth inhibition (GI) (HCT-116): inactive; growth inhibition (GI) (Hs-578T): inactive; growth inhibition (GI) (MDA-MB-468): inactive; growth inhibition (GI) (K562): inactive; growth inhibition (GI) (ACHN): inactive; growth inhibition (GI) (CAKI-1): inactive; growth inhibition (GI) (UO-31): inactive; growth inhibition (GI) (LOX IMVI): inactive; growth inhibition (GI) (SK-MEL-5): inactive; growth inhibition (GI) (PC-3): inactive; growth inhibition (GI) (SNB-75): inactive; growth inhibition (GI) (U-251): inactive
CCSc1nc(N)c2c(-c3cccn3C)c3c(nc2n1)C(C)CCC3 (stereo unspecified) | 28.7% | 33.8% | 10.8% | 54.2% | 35.3% | 21.6% | 37.4% | 42.3% | 68.5% | 26.5% | 11.9% | 13.1% | 24.1% | 57.1% | 34.1% | 35.3% | 25.8% | 45.8% | 21.4% | 23.4% | inhibition (INH) [11]: 16%; inhibition (INH) [12]: 28%; inhibition of growth at 10 µM [9]: 15.2%; inhibition of growth at 10 µM (MDA-MB-468): 15.4%; inhibition of growth at 10 µM (CAKI-1): 21.7%; inhibition of growth at 10 µM [14]: 12.9%; inhibition of growth at 10 µM (U-251): 16.7%
CC1CCCc2c1nc(NC(=S)NC(=O)c1ccccc1)c(C#N)c2-c1cccn1C (stereo unspecified) | 32% | 22.4% | 20.1% | 40.6% | 38.8% | 27.5% | 33.5% | 31.4% | 36.7% | 22.6% | 31.4% | 12.8% | 24.7% | 28.4% | 14.2% | 19.5% | 35.9% | 51.4% | 31.9% | 27.6% | inhibition (INH) [11]: 11%; inhibition (INH) [12]: 23%; inhibition of growth at 10 µM [9]: 38.1%; inhibition of growth at 10 µM (MDA-MB-468): 32.7%; inhibition of growth at 10 µM (CAKI-1): 31.9%; inhibition of growth at 10 µM [14]: 29.6%; inhibition of growth at 10 µM (U-251): 15.8%
